Experimental data from ChEMBL document CHEMBL1139742, “3-(Indol-2-yl)indazoles as Chek1 kinase inhibitors: Optimization of potency and selectivity via substitution at C6” (Bioorg Med Chem Lett, 2006).

How the values were obtained:
Homo sapiens = species: Homo sapiens; assay: Selectivity for Chek1 over Cdk7
NCI-H1299 = assay: Release of NCI-H1299 cells from DNA damage-induced cell cycle arrest by CEA; type: functional, cell-based; conditions: Homo sapiens
Procedure, shortened: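 NCI-H1299 lung carcinoma cells were arrested by 16 h camptothecin treatment, then exposed to inhibitor for a further 8 h. Escape into mitosis was read as mitosis-specific nucleolin phosphorylation in an antibody-coated bead-based assay. EC50 came from a 10-point half-log dilution series, averaged over tetraplicate determinations.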

[1] = biological target: Cyclin-dependent kinase 7 (Homo sapiens, UniProt P50613); assay: Inhibition of Cdk7
[2] = biological target: T1, Serine/threonine-protein kinase Chk1 (Homo sapiens, UniProt O14757); assay: Inhibition of Chek1
T1 sequence (O14757 whole entry): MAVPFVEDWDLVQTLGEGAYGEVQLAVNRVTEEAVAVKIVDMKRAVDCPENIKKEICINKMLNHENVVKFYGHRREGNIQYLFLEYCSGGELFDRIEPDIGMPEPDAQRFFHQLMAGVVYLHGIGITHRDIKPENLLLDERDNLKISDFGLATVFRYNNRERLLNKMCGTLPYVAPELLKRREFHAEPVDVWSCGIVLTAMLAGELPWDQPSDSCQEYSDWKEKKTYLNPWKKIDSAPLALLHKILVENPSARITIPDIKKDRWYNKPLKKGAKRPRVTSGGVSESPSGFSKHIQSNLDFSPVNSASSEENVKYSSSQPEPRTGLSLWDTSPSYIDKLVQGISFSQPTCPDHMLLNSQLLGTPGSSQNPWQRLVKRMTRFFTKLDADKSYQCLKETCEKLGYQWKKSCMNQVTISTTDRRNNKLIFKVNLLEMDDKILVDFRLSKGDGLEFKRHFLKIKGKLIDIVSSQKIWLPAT

[3] = biological target: T1, Serine/threonine-protein kinase Chk1; assay: Inhibition of autophosphorylation of Chek1 in NCI-H1299 cells; type: functional, cell-based
Procedure, shortened: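 Cyto-blot of Chek1 autophosphorylation with phospho-S296 Chek1 antibody in NCI-H1299 lung carcinoma cells. Cells incubated with inhibitor 2 h, then camptothecin added for a further 4 h. Cellular assay ATP 2.0 mM. 10-point, 3-fold dilution series. IC50 averaged over triplicate determinations.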

Sequence of Cyclin-dependent kinase 7 (P50613 whole entry): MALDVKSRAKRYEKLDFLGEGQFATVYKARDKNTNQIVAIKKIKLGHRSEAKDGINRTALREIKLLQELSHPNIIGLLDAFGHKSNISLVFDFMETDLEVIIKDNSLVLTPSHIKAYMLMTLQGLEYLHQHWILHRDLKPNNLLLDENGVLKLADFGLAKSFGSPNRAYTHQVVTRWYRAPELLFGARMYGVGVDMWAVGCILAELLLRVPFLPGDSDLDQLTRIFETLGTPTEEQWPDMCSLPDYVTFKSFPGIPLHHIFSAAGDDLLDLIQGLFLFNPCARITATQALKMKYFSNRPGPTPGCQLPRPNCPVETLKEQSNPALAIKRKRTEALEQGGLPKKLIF

Structure (SMILES)	Ratio IC50 (Homo sapiens)	EC50 (NCI-H1299) [nM]	IC50 [1] [nM]	IC50 [2] [nM]	IC50 [3] [nM]	IC50 (NCI-H1299) [nM]
c1cnn(-c2ccc3c(-c4cc5cc(CN6CCCCC6)ccc5[nH]4)n[nH]c3c2)n1	14	4500	480	34	–	–
c1ccc2[nH]c(-c3n[nH]c4cc(-c5nnn[nH]5)ccc34)cc2c1	–	–	–	27	> 10000	> 10000
c1ccc(-c2ccc3c(-c4cc5cc(CN6CCCCC6)ccc5[nH]4)n[nH]c3c2)cc1	160	5000	7000	45	–	–
COC(=O)c1ccc2c(-c3cc4cc(CN5CCOCC5)ccc4[nH]3)n[nH]c2c1	–	1930	6500	62	–	–
c1cc2[nH]c(-c3n[nH]c4cc(-c5cnsc5)ccc34)cc2cc1CN1CCCCC1	1.5	> 10000	18	12	–	–
CC(=O)N1CCN(Cc2ccc3[nH]c(-c4n[nH]c5cc(-c6nnn[nH]6)ccc45)cc3c2)CC1	–	–	–	2.3	> 10000	> 10000
CNC(=O)c1ccc2c(-c3cc4cc(CN5CCOCC5)ccc4[nH]3)n[nH]c2c1	–	650	4900	13	–	–
c1cc2[nH]c(-c3n[nH]c4cc(-c5cn[nH]c5)ccc34)cc2cc1CN1CCOCC1	–	> 50000	25	10	–	–
OCc1nn[nH]c1-c1ccc2c(-c3cc4cc(CN5CCC(F)CC5)ccc4[nH]3)n[nH]c2c1	–	340	180	0.3	–	–
CC(=O)N1CCN(Cc2ccc3[nH]c(-c4n[nH]c5cc(Cl)ccc45)cc3c2)CC1	–	–	–	120	–	–
COc1cc(-c2ccc3c(-c4cc5cc(CN6CCCCC6)ccc5[nH]4)n[nH]c3c2)ccc1O	–	92	310	0.25	–	–
c1cn(-c2ccc3c(-c4cc5cc(CN6CCCCC6)ccc5[nH]4)n[nH]c3c2)nn1	22	350	57	2.6	–	–
NC(=O)c1ccc2c(-c3cc4cc(CN5CCOCC5)ccc4[nH]3)n[nH]c2c1	–	980	1300	12	–	–
CC(=O)N1CCN(Cc2ccc3[nH]c(-c4n[nH]c5cc(C#N)ccc45)cc3c2)CC1	–	–	39	17	1000	> 10000
CN(C)C(=O)c1ccc2c(-c3cc4cc(CN5CCOCC5)ccc4[nH]3)n[nH]c2c1	–	4000	> 100000	80	–	–
c1cc(-c2ccc3c(-c4cc5cc(CN6CCOCC6)ccc5[nH]4)n[nH]c3c2)[nH]n1	0.58	> 50000	34	59	–	–
OCc1n[nH]nc1-c1ccc2c(-c3cc4cc(CN5CCCCC5)ccc4[nH]3)n[nH]c2c1	190	690	56	–	–	–
Cn1cc(-c2ccc3c(-c4cc5cc(CN6CCOCC6)ccc5[nH]4)n[nH]c3c2)cn1	–	–	–	530	–	–
c1csc(-c2ccc3c(-c4cc5cc(CN6CCCCC6)ccc5[nH]4)n[nH]c3c2)n1	83	2000	4000	48	–	–
CC(=O)N1CCN(Cc2ccc3[nH]c(-c4n[nH]c5ccccc45)cc3c2)CC1	–	–	–	640	–	–
NCc1nn[nH]c1-c1ccc2c(-c3cc4cc(CN5CCC(F)CC5)ccc4[nH]3)n[nH]c2c1	–	610	300	0.11	–	–
N#Cc1ccc2c(-c3cc4cc(CN5CCOCC5)ccc4[nH]3)n[nH]c2c1	–	> 50000	–	30	–	–
c1cnn(-c2ccc3c(-c4cc5cc(CN6CCCCC6)ccc5[nH]4)n[nH]c3c2)c1	22	> 10000	2300	110	–	–
Cc1cnnn1-c1ccc2c(-c3cc4cc(CN5CCCCC5)ccc4[nH]3)n[nH]c2c1	14	1400	420	30	–	–
